PPC-1+TRAIL kill: kills PPC-1 cancer cells in the presence of TRAIL; 220,000 tested, 0.41% active; PPC-1 cells + TRAIL, ATPLite viability luminescence; cell killing (% activity), % at 4 µM or 5 µM;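 active means cell killing above 50% in the first pass at 4 µM, then a duplicate retest at 5 µM averaging 50% or more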;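 further: plate controls were cells with TRAIL plus DMSO for no effect and medium-only wells lacking cells for full effect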
FLuc inhib CS: counter-screen for luciferase assay inhibitors: firefly luciferase inhibition; P08659; ATPLite firefly luciferase biochemical luminescence, 10 min; inhibition, % at 10 µM; 200,000 tested, 1.5% active;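 active means inhibition above about 50% when tested at 10 µM, limit read from the data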
Target sequence (P08659 whole entry, looked up): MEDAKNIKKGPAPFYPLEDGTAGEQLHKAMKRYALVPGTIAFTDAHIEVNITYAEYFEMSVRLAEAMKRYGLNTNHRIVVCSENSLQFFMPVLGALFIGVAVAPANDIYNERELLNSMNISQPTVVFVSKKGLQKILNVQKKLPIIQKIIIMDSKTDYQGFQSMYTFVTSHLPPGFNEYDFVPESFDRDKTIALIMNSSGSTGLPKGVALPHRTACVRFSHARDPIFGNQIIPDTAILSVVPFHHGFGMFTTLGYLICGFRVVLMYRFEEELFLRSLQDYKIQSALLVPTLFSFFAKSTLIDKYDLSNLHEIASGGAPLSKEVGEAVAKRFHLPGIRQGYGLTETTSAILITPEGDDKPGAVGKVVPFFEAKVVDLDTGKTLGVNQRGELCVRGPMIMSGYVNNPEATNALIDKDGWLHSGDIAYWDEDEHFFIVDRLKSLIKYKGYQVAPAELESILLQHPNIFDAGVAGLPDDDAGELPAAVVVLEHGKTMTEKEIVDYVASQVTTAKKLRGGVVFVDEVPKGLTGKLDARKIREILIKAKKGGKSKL
FLuc act counter: firefly luciferase counter-screen for stimulation assays; P08659; ATPlite luciferase biochemical, luminescence, 10 min; 0 = ATP-free wells, 1 = DMSO control; activation factor at 10 µM; 200,000 tested, under 10 active;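 active means luciferase activation factor, scaled between plate controls, of at least 2 with compound at 10 µM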
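Assay system: Luciferase/luciferin detection reagent, cell-free biochemical luciferase assay / Read-out: luciferase activation / Benchmarks: No-ATP low control, compound-free enzyme-plus-ATP high control / Medium: PBS buffer for ATP / Detection: luminescence measurement of luciferase light output / Schedule: 10 min at ambient temperature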
APP 5'UTR act: APP 5'UTR luciferase reporter activation; activation, % at 2 µM; SH-SY5Y APP 5'UTR luciferase reporter, luminescence; zero percent = DMSO vehicle wells; 190,000 tested, 1% active;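 active means activation above a set limit, based on mean plus 3 SD of controls, cut at about 140% in these data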
NF-kB expr up: raises NF-kB expression in human neuronal cells; NF-kB reporter expression; hits give high values; fold change at 12.5 µM; 190,000 tested, 1.6% active; AID 1239; in the data active means fold change above about 3.3
C8 TRAIL sens: caspase-8 TRAIL sensitization; NB7+C8 cells + TRAIL, ATPlite viability luminescence; inhibition (viability loss, TRAIL sensitization), % at 10 µM; 360,000 tested, 1% active; AID 624354;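 active means compounds causing at least 50% loss of cell viability in the single-dose screen, relative to plate controls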
Active calls of the source: *; . = no result shown. Most compounds without a hit are left out; they make up all but 2.2% or so of the library.

SMILES	PPC-1+TRAIL kill	FLuc inhib CS	FLuc act counter	APP 5'UTR act	NF-kB expr up	C8 TRAIL sens
O=C(N/N=C/C(Cl)=C/c1ccccc1)c1ccco1	5	64*	0.4	89	4.3*	31
O=C(COC(=O)C1CC(=O)N(Cc2ccccc2)C1)Nc1cccc([N+](=O)[O-])c1 (stereo unspecified)	.	.	.	.	.	5
CCN(CC(=O)Nc1cc(Cl)ccc1C)C(=O)CCOc1ccccc1C	.	.	.	.	.	9
Cc1c(Br)c([N+](=O)[O-])nn1CC(=O)Nc1ccc(C(C)C)cc1	26	1	1	5	0.92	-3
Cc1cc(NC(=O)CCC(=O)N(Cc2ccco2)C2(C(=O)NC3CCCCC3)CCCC(C)C2)no1 (stereo unspecified)	.	.	.	.	.	10
CCCOc1ccc(CSc2nc3ccccc3[nH]2)cc1	27	64*	0.4	125	3.5*	53*
CN(C)/C=C/C(=O)c1ccc(Cl)s1	35	0	1	6	1.4	-3
Cn1cc(C(=O)NS(=O)(=O)Nc2ccc(Br)cc2)c2ccccc21	.	.	.	.	.	9
CCc1nnc(NC(=O)c2cc(S(=O)(=O)N(C)c3ccc(OC)cc3)ccc2Cl)s1	.	.	.	.	.	5
Cc1ccccc1NC(=O)C1Cc2ccccc2C(=O)O1 (stereo unspecified)	17	3	1	-1	3.3*	1
Cn1cc(Cl)c(C(=O)N/N=C/c2ccc3c4c(cccc24)CC3)n1	.	.	.	.	.	67*
Cn1cccc1C(=O)C(=O)Nc1ccccc1	22	52*	0.5	145*	5.9*	32
c1ccc(-c2cn3nc(-c4ccccc4)cnc3n2)cc1	-2	37	0.6	172*	4.1*	23
Cc1ccc(/C=N/NC(=O)c2c[nH]c3ccccc23)s1	31	26	0.7	78	3.1	16
CC[C@H](C)[C@@H]1NC(=O)[C@@H](CC(C)C)NC(=O)[C@H](C(C)C)NC(=O)[C@H]2CSSC[C@H](NC1=O)C(=O)N2	.	.	.	.	.	94*
COc1ccc(N=Nc2ccc(N)nc2N)cc1	14	.	.	.	.	0
Cc1ccc(Nc2ncnc3nc[nH]c23)cc1Cl	20	11	0.9	98	3.3*	-2
COc1ccccc1C(=O)Nc1nc(-c2ccc(S(=O)(=O)N3CCOCC3)cc2)cs1	39	-2	1	-18	0.28	76*
COc1ccc(C(CNC(=O)c2ccco2)N2CCCC2)cc1 (stereo unspecified)	.	.	.	.	.	4
Cc1ccccc1C(=O)Nc1ccc2c(c1)OCCO2	.	.	.	.	.	62*
Cc1ccc(/C=C/C(=O)Nc2ccc(N(C)C)cc2)o1	20	67*	0.3	80	1.1	18
CCN(CC)c1ccc(/C=N/O)cc1	7	18	0.8	-5	1.2	5
Cc1ccc(NC(=O)CSc2nnc(CNC(=O)c3ccco3)n2C)cc1C	.	.	.	.	.	-3
CCS(=O)(=O)N1Cc2ccccc2CC1C(=O)N(C)Cc1ccc(OC)c(F)c1 (stereo unspecified)	.	.	.	.	.	-17
Clc1ccc(CSc2ccc(-c3ccco3)nn2)cc1	8	18	0.8	5	1.9	9
SMILES	PPC-1+TRAIL kill	FLuc inhib CS	FLuc act counter	APP 5'UTR act	NF-kB expr up	C8 TRAIL sens
O=c1oc2ccccc2n1CSC1=NCCS1	5	-2	1	23	4.2*	-20
CCC(C)C(=O)N1CCc2cc(-c3csc(N)n3)ccc21 (stereo unspecified)	10	67*	0.3	86	2	27
CNC(=S)N1N=C(c2ccc(C)cc2)CC1c1ccc(Br)cc1 (stereo unspecified)	-8	-3	1	31	3.4*	-3
Nc1ccccc1C=C1Cc2ccccc2C1=O	.	.	.	.	.	48*
COc1ccc(NC(=O)c2cccc(NC(=O)c3ccccc3)c2)cc1	.	.	.	.	.	-1
COc1cccc(S(=O)(=O)N(C)C[C@H]2OCc3cnnn3CCCC(=O)N([C@@H](C)CO)C[C@H]2C)c1	.	.	.	.	.	-2
CCOC(=O)c1c(CSC(=N)N)n(C)c2cc(Br)c(OC(C)=O)cc12	1	.	.	.	.	0
Nc1ncc(Br)cc1S(=O)(=O)NCCC(=O)NCCc1ccccc1	.	.	.	.	.	1
COc1ccc(C(=O)NCC(C)(C)CNC(=O)c2ccc(OC)cc2)cc1	.	.	.	.	.	-18
